Assay [1] deals with MT4. The assay is described as follows: Inhibition of cytopathic effect of HIV-1 strain RF in MT-4 cell culture. The class given is functional, cell-based. Particulars: Homo sapiens. The procedure, abridged: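 MT-4 cells at 10^6 cells/mL in RPMI 1640 were infected with HIV-1 RF at moi 2×10^-3 (5×10^4 cells/well). Compound in Me2SO was diluted in 10-fold steps from 100 to 0.01 μg/mL. Cells were kept 7 days at 37 °C, 5% CO2, then given MTT for 60 min. Acidified 2-propanol was added and A540 read. EC50 for 50% inhibition of formazan conversion is the mean of duplicates; toxicity was assayed at the same concentrations.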

For assay [2], the target named is Human immunodeficiency virus type 1 protease (Human immunodeficiency virus 1, UniProt Q72874). The assay is described as follows: Inhibitory activity against HIV-1 Protease. The procedure, abridged: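 Buffer: 20 mM MES pH 6.0, 2 M NaCl, 5 mM DTT, 2 mM EDTA. Compounds in 25% Me2SO over a concentration range. Incubated 60 min at 37 °C with shaking, then filtered; released radioactivity counted by scintillation. IC50 from duplicate means, standardized to a reference-compound control.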

In assay [1], `CC1(C)S[C@H]([C@H](NC(=O)Cc2ccccc2)C(=O)OCc2ccccc2)N[C@H]1C(=O)NCCNC(=O)[C@@H]1N[C@@H]([C@H](NC(=O)Cc2ccccc2)C(=O)OCc2ccccc2)SC1(C)C` came in with an EC50 greater than 100000 nM. This molecule returned an IC50 in assay [2] of 75 nM. In assay [2], `CN(Cc1ccccc1)C(=O)[C@@H](NC(=O)Cc1ccccc1)[C@@H]1N[C@@H](C(=O)NCCNC(=O)[C@@H]2N[C@@H]([C@H](NC(=O)Cc3ccccc3)C(=O)N(C)Cc3ccccc3)SC2(C)C)C(C)(C)S1` had a half-maximal inhibitory concentration (IC50) of 820 nM. In turn, `CC1(C)S[C@H]([C@H](NC(=O)Cc2ccccc2)C(=O)NCCO)N[C@H]1C(=O)NCCNC(=O)[C@@H]1N[C@@H]([C@H](NC(=O)Cc2ccccc2)C(=O)NCCO)SC1(C)C` had an EC50 in assay [1] greater than 100000 nM. In assay [2], this molecule returned an IC50 of 40 nM. As to `CCNC(=O)[C@@H](NC(=O)c1ccccc1Oc1ccccc1)[C@@H]1N[C@@H](C(=O)NCCNC(=O)[C@@H]2N[C@@H]([C@H](NC(=O)c3ccccc3Oc3ccccc3)C(=O)NCC)SC2(C)C)C(C)(C)S1`, in assay [1], the EC50 is greater than 100000 nM. The same molecule came in with an IC50 in assay [2] of 160 nM. `CC1(C)S[C@H]([C@H](NC(=O)Cc2ccccc2)C(=O)N(CCO)CCO)N[C@H]1C(=O)NCCNC(=O)[C@@H]1N[C@@H]([C@H](NC(=O)Cc2ccccc2)C(=O)N(CCO)CCO)SC1(C)C` came in with an IC50 in assay [2] of 840 nM. In other words, the sub-micromolar range.

Turning to `CC1(C)S[C@H](CNC(=O)Cc2ccccc2)N[C@H]1C(=O)NCCNC(=O)[C@@H]1N[C@@H](CNC(=O)Cc2ccccc2)SC1(C)C`, in assay [2], the midpoint of inhibition, the IC50, lay at 7800 nM.

`CCNC(=O)[C@@H](NC(=O)Cc1ccccc1)[C@@H]1N[C@@H](C(=O)NCCNC(=O)[C@@H]2N[C@@H]([C@H](NC(=O)Cc3ccccc3)C(=O)NCC)SC2(C)C)C(C)(C)S1` gave an IC50 in assay [2] of 1300 nM.

Regarding `CCNC(=O)[C@@H](NC(=O)Cc1ccccc1)[C@@H]1N[C@@H](C(=O)NCCNC(=O)[C@@H]2NCSC2(C)C)C(C)(C)S1`, the concentration for half-maximal inhibition (IC50) in assay [2] was 8800 nM. Turning to `COC(=O)[C@@H](NC(=O)Cc1ccccc1)[C@@H]1N[C@@H](C(=O)NCCNC(=O)[C@@H]2N[C@@H]([C@H](NC(=O)Cc3ccccc3)C(=O)OC)SC2(C)C)C(C)(C)S1`, the EC50 in assay [1] was greater than 100000 nM. In assay [2], `CCNC(=O)[C@@H](NC(=O)Cc1ccc2ccccc2c1)[C@@H]1N[C@@H](C(=O)NCCNC(=O)[C@@H]2N[C@@H]([C@H](NC(=O)Cc3ccc4ccccc4c3)C(=O)NCC)SC2(C)C)C(C)(C)S1` showed a half-inhibitory concentration (IC50) of 820 nM. In turn, `CCNC(=O)[C@@H](NC(=O)c1ccccc1Nc1ccccc1)[C@@H]1N[C@@H](C(=O)NCCNC(=O)[C@@H]2N[C@@H]([C@H](NC(=O)c3ccccc3Nc3ccccc3)C(=O)NCC)SC2(C)C)C(C)(C)S1` returned an IC50 in assay [2] of 4800 nM. The molecule `CC1(C)S[C@H]([C@@H](COC(=O)c2ccccc2)NC(=O)Cc2ccccc2)N[C@H]1C(=O)NCCNC(=O)[C@@H]1N[C@@H]([C@@H](COC(=O)c2ccccc2)NC(=O)Cc2ccccc2)SC1(C)C` gave an IC50 in assay [2] of 70 nM. Regarding `CCNC(=O)[C@@H](NC(=O)c1ccccc1)[C@@H]1N[C@@H](C(=O)NCCNC(=O)[C@@H]2N[C@@H]([C@H](NC(=O)c3ccccc3)C(=O)NCC)SC2(C)C)C(C)(C)S1`, the IC50 in assay [2] was determined as 390 nM. In assay [2], `CCNC(=O)[C@@H](NC(=O)Cc1ccc(O)cc1)[C@@H]1N[C@@H](C(=O)NCCNC(=O)[C@@H]2N[C@@H]([C@H](NC(=O)Cc3ccc(O)cc3)C(=O)NCC)SC2(C)C)C(C)(C)S1` returned a half-maximal inhibitory concentration (IC50) greater than 12000 nM. Same read-out and setting: the value for `CCNC(=O)[C@@H](N)[C@@H]1N[C@@H](C(=O)NCCNC(=O)[C@@H]2N[C@@H]([C@H](N)C(=O)NCC)SC2(C)C)C(C)(C)S1` was 120000 nM. On to `CC1(C)S[C@H]([C@H](NC(=O)Cc2ccccc2)C(N)=O)N[C@H]1C(=O)NCCNC(=O)[C@@H]1N[C@@H]([C@H](NC(=O)Cc2ccccc2)C(N)=O)SC1(C)C`, for which the EC50 in assay [1] was greater than 100000 nM.

For the origin of these results see ChEMBL document CHEMBL1126854, “A series of penicillin derived C2-symmetric inhibitors of HIV-1 proteinase: synthesis, mode of interaction, and structure-activity relationships” (J Med Chem, 1993).
